# Test results: ChEMBL document CHEMBL1955829, “Synthesis and biological evaluation of 4β-sulphonamido and 4β-[(4'-sulphonamido)benzamide]podophyllotoxins as DNA topoisomerase-IIα and apoptosis inducing agents” (2012)
# Active and inactive are the calls of the source. No cut-off for these calls is given here.
# What was measured:
# [1] = test system: ZR-75-1; assay: Growth inhibition of human ZR-75-1 cells after 48 hrs by sulforhodamine B assay; type: functional; settings: ZR-75-1, 48 h
# Procedure, shortened: (§1)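 Cells grown in DMEM with 10% FBS and 2 mM L-glutamine, plated at densities set by doubling time, and held 24 h before dosing. Exposure was 48 h to 0.1, 1, 10 and 100 µM in triplicate wells. Cells fixed with cold TCA (final 10%) 60 min at 4 °C and stained with 0.4% SRB 20 min. Bound dye eluted in 10 mM Tris base and read at 540 nm (690 nm reference). GI50 is the concentration giving 50% reduction in net protein gain versus control; values are the mean of three determinations.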
# [2] = Growth inhibition of human DWD cells after 48 hrs by sulforhodamine B assay; type: functional; procedure, shortened: as §1
# [3] = test system: KB; assay: Growth inhibition of human KB cells after 48 hrs by sulforhodamine B assay; type: functional; procedure, shortened: as §1
# [4] = test system: COLO 205; assay: Growth inhibition of human COLO205 cells after 48 hrs by sulforhodamine B assay; type: functional; settings: COLO 205, 48 h; procedure, shortened: as §1
# [5] = test system: A549; assay: Growth inhibition of human A549 cells after 48 hrs by sulforhodamine B assay; type: functional; settings: A549, 48 h; procedure, shortened: as §1
# [6] = test system: HOP-62; assay: Growth inhibition of human HOP62 cells after 48 hrs by sulforhodamine B assay; type: functional; settings: HOP-62, 48 h; procedure, shortened: as §1
# [7] = test system: A2780; assay: Growth inhibition of human A2780 cells after 48 hrs by sulforhodamine B assay; type: functional; settings: A2780, 48 h; procedure, shortened: as §1
# [8] = test system: MCF7; assay: Growth inhibition of human MCF7 cells after 48 hrs by sulforhodamine B assay; type: functional; settings: MCF7, 48 h; procedure, shortened: as §1
# [9] = test system: COLO 205; assay: Up-regulation of topoisomerase 2alpha in human COLO205 cells at 4 uM after 24 hrs by Western blotting analysis in presence of HDAC inhibitor, trichostatin A; type: functional, cell-based
# Procedure, shortened: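 Colo-205 cells exposed 24 h to test agent plus TSA, each at 4 µM. Western blot of lysates probed for topo-IIα, with β-actin as loading control.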
# [10] = test system: COLO 205; assay: Induction of apoptosis in human COLO205 cells assessed as down regulation of Bcl-2 at 4 uM after 24 hrs by ELISA; type: functional, cell-based
# Procedure, shortened: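 Colo-205 cells treated 24 h at 4 µM, with etoposide and camptothecin as controls. Lysates added to Bcl2-antibody-coated wells, followed by a biotin-conjugated anti-human Bcl2 monoclonal antibody, in a Bcl2 ELISA.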
# [11] = test system: COLO 205; assay: Cytotoxicity against human COLO205 cells at 2 uM after 24 hrs by MTT assay; type: functional, cell-based
# Procedure, shortened: (§2)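 Colo-205 cells plated at 10,000 per well, left overnight, then exposed 24 h at 2, 4 or 8 µM. MTT added for 2 h at 37 °C, formazan dissolved in extraction buffer, and optical density read at 570 nm against untreated cells.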
# [12] = test system: COLO 205; assay: Cell cycle arrest in human COLO205 cells assessed as accumulation at S phase at 4 uM after 24 hrs by FACS analysis (reference value: 8.91%); type: functional
# Procedure, shortened: (§3)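 Colo-205 cells seeded at […] per 60 mm dish and treated 24 h at 4 µM; TSA arm used TSA at 4 µM for 12 h. Cells trypsinised, fixed in ice-cold 70% ethanol 30 min at 4 °C, RNase 1 mg/mL 30 min at 37 °C, then propidium iodide/citrate/Triton stain. DNA content of 20,000 events read by flow cytometry; phase percentages from histograms.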
# [13] = test system: COLO 205; assay: Cytotoxicity against human COLO205 cells at 4 uM after 24 hrs by MTT assay; type: functional, cell-based; procedure, shortened: as §2
# [14] = test system: COLO 205; assay: Cell cycle arrest in human COLO205 cells assessed as accumulation at G1 phase at 4 uM after 24 hrs by FACS analysis (reference value: 60.89%); type: functional; procedure, shortened: as §3
# [15] = test system: COLO 205; assay: Cytotoxicity against human COLO205 cells at 8 uM after 24 hrs by MTT assay; type: functional, cell-based; procedure, shortened: as §2
# [16] = test system: COLO 205; assay: Cell cycle arrest in human COLO205 cells assessed as accumulation at G0 phase at 4 uM after 24 hrs by FACS analysis (reference value: 4.29%); type: functional; procedure, shortened: as §3
# [17] = test system: COLO 205; assay: Cell cycle arrest in human COLO205 cells assessed as accumulation at G2/M phase at 4 uM after 24 hrs by FACS analysis (reference value: 25.92%); type: functional; procedure, shortened: as §3
Structure (SMILES),GI50 [1],GI50 [2],GI50 [3],GI50 [4],GI50 [5],GI50 [6],GI50 [7],GI50 [8],Activity [9],Activity [10],Activity [11],Percentage of cells in S phase [12],Activity [13],Activity [14],Activity [15],Activity [16],Percentage of cells in G2/M phase [17]
COc1cc([C@@H]2c3cc4c(cc3[C@@H](NS(=O)(=O)c3cc(Cl)sc3Cl)[C@H]3COC(=O)[C@H]23)OCO4)cc(OC)c1OC,2500 nM,150 nM,2100 nM,150 nM,140 nM,2000 nM,160 nM,110 nM,–,–,–,–,–,–,–,–,–
COc1cc([C@@H]2c3cc4c(cc3[C@@H](NC(=O)c3ccc(NS(=O)(=O)c5cccc6ccccc56)cc3)[C@H]3COC(=O)[C@H]23)OCO4)cc(OC)c1OC,2810 nM,–,2000 nM,2120 nM,2600 nM,2220 nM,2000 nM,2320 nM,–,–,–,–,–,–,–,–,–
CC[C@@]1(O)C(=O)OCc2c1cc1n(c2=O)Cc2cc3ccccc3nc2-1,–,–,–,–,–,–,–,–,inactive,Active,–,–,–,–,–,–,–
COc1cc([C@@H]2c3cc4c(cc3[C@@H](NS(=O)(=O)c3ccc(Oc5ccccc5)cc3)[C@H]3COC(=O)[C@H]23)OCO4)cc(OC)c1OC,2310 nM,2910 nM,2310 nM,–,2110 nM,–,2400 nM,2210 nM,–,–,–,–,–,–,–,–,–
COc1cc([C@@H]2c3cc4c(cc3[C@@H](NS(=O)(=O)c3sc(NC(C)=O)nc3C)[C@H]3COC(=O)[C@H]23)OCO4)cc(OC)c1OC,170 nM,140 nM,170 nM,110 nM,120 nM,160 nM,150 nM,150 nM,–,–,–,–,–,–,–,–,–
COc1ccc(S(=O)(=O)Nc2ccc(C(=O)N[C@@H]3c4cc5c(cc4[C@@H](c4cc(OC)c(OC)c(OC)c4)[C@H]4C(=O)OC[C@@H]43)OCO5)cc2)cc1,2120 nM,2020 nM,–,2510 nM,–,2710 nM,–,160 nM,–,–,–,–,–,–,–,–,–
COc1cc([C@@H]2c3cc4c(cc3[C@@H](NC(=O)c3ccc(NS(=O)(=O)c5cccc6cccnc56)cc3)[C@H]3COC(=O)[C@H]23)OCO4)cc(OC)c1OC,–,140 nM,–,2310 nM,2510 nM,2610 nM,2420 nM,2900 nM,–,–,–,–,–,–,–,–,–
COc1cc([C@@H]2c3cc4c(cc3[C@@H](NS(=O)(=O)c3ccc(Br)s3)[C@H]3COC(=O)[C@H]23)OCO4)cc(OC)c1OC,180 nM,50 nM,40 nM,40 nM,120 nM,40 nM,60 nM,130 nM,–,–,Active,16.51%,Active,34.67%,Active,11.04%,37.78%
COc1cc([C@@H]2c3cc4c(cc3[C@@H](NC(=O)c3ccc(NS(=O)(=O)c5cccc6nsnc56)cc3)[C@H]3COC(=O)[C@H]23)OCO4)cc(OC)c1OC,2230 nM,2800 nM,–,–,–,2910 nM,2110 nM,170 nM,–,–,–,–,–,–,–,–,–
COc1cc([C@@H]2c3cc4c(cc3[C@@H](NS(=O)(=O)c3cccc5cccnc35)[C@H]3COC(=O)[C@H]23)OCO4)cc(OC)c1OC,80 nM,170 nM,60 nM,40 nM,40 nM,60 nM,80 nM,120 nM,–,–,Active,10.35%,Active,58.41%,Active,3.06%,28.19%
COc1cc([C@@H]2c3cc4c(cc3[C@@H](NC(=O)c3ccc(NS(=O)(=O)c5ccc(-c6ccccc6)cc5)cc3)[C@H]3COC(=O)[C@H]23)OCO4)cc(OC)c1OC,2110 nM,2880 nM,2500 nM,2800 nM,–,–,2510 nM,2300 nM,–,–,–,–,–,–,–,–,–
COc1cc([C@@H]2c3cc4c(cc3[C@@H](NS(=O)(=O)c3cccc5ccccc35)[C@H]3COC(=O)[C@H]23)OCO4)cc(OC)c1OC,2100 nM,2000 nM,2300 nM,2100 nM,160 nM,2400 nM,1910 nM,90 nM,–,–,–,–,–,–,–,–,–
COc1cc([C@@H]2c3cc4c(cc3[C@@H](NS(=O)(=O)c3ccc(S(=O)(=O)c5ccccc5)s3)[C@H]3COC(=O)[C@H]23)OCO4)cc(OC)c1OC,2110 nM,2610 nM,2110 nM,–,–,–,2300 nM,140 nM,–,–,–,–,–,–,–,–,–
COc1cc([C@@H]2c3cc4c(cc3[C@@H](NC(=O)c3ccc(NS(=O)(=O)c5ccc(Br)s5)cc3)[C@H]3COC(=O)[C@H]23)OCO4)cc(OC)c1OC,2900 nM,2500 nM,–,–,–,2010 nM,2110 nM,2710 nM,–,–,–,–,–,–,–,–,–
COc1cc([C@@H]2c3cc4c(cc3[C@@H](NC(=O)c3ccc(NS(=O)(=O)c5ccc(Oc6ccccc6)cc5)cc3)[C@H]3COC(=O)[C@H]23)OCO4)cc(OC)c1OC,2900 nM,2100 nM,2010 nM,–,2700 nM,2000 nM,–,–,–,–,–,–,–,–,–,–,–
COc1cc([C@@H]2c3cc4c(cc3[C@@H](NS(=O)(=O)c3ccc(-c5ccccc5)cc3)[C@H]3COC(=O)[C@H]23)OCO4)cc(OC)c1OC,2300 nM,2210 nM,–,2710 nM,2000 nM,2010 nM,2110 nM,2610 nM,–,–,–,–,–,–,–,–,–
COc1cccc2c1C(=O)c1c(O)c3c(c(O)c1C2=O)C[C@@](O)(C(=O)CO)C[C@@H]3O[C@H]1C[C@H](N)[C@H](O)[C@H](C)O1 [DOXORUBICIN],–,100 nM,170 nM,140 nM,–,140 nM,160 nM,170 nM,–,–,–,–,–,–,–,–,–
COc1cc([C@@H]2c3cc4c(cc3[C@@H](NS(=O)(=O)c3cccc5nsnc35)[C@H]3COC(=O)[C@H]23)OCO4)cc(OC)c1OC,2510 nM,–,–,–,2710 nM,2210 nM,2310 nM,2210 nM,–,–,–,–,–,–,–,–,–
